The species named for data set [1] is Homo sapiens. Nature of the data set: Fraction unbound in human plasma.
The test system of data set [2] is Hepatitis C virus. The experiment in a line: Inhibition of HCV 1b NS3 protease by time-resolved fluorescence assay. Also on record: species or system Hepatitis C virus subtype 1b. The procedure, abridged:
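Recombinant genotype 1b NS3 protease measured by time-resolved fluorescence assay; Ki determined.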

The subject of data set [3] is Hepatitis C virus. Nature of the data set: Antiviral activity against HCV 1b infected in human HuH7 cells by replicon assay in presence of 50% normal human plasma. It counts as functional, organism-based, Hepacivirus hominis. Particulars: genotype 1b, Huh-7, Plasma. The method, boiled down:
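Genotype 1b subgenomic replicon in HUH-7 cells run under high-serum conditions (50% normal human serum). Read-out is cellular HCV RNA; EC50 reported.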
In general terms: In antiviral work, replicon cells carry a viral genome segment that copies itself.

The subject of data set [4] is Hepatitis C virus. The experiment in a line: Antiviral activity against HCV 1b infected in human HuH7 cells by replicon assay in presence of 10% fetal bovine serum. To be noted: genotype 1b, Huh-7. It counts as functional, organism-based, Hepacivirus hominis. The procedure, abridged: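 Subgenomic genotype 1b HCV RNA replicon in HUH-7 cells, modified Bartenschlager procedure, run with 10% fetal bovine serum. Read-out is cellular HCV RNA, confirmed in a separate assay using an anti-NS3 monoclonal antibody; EC50 derived.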

Data set [5] can be described thus: AUC (0 to 4 hrs) in Sprague-Dawley rat at 5 mg/kg, po. It counts as ADME, organism-based. Also on record: time < 4 hr, dose 5 mg/kg, route oral. Particulars: plasma. The procedure, abridged: (§1)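 Oral dosing in male Sprague-Dawley rats, PEG400 vehicle; plasma exposure as AUC 0–4 h; liver tissue concentration taken at the 4 h time point. Doses of 3–4 mg/kg were normalized to 5 mg/kg by linear adjustment.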

The nature of data set [6]: Drug level in Sprague-Dawley rat liver at 4 mg/kg, po after 4 hrs. Format: ADME, organism-based. Particulars: read-out: Drug uptake. Also on record: dose 4 mg/kg, route oral. The procedure, abridged: as §1
Data set [7] is described as follows: AUC (0 to 4 hrs) in Sprague-Dawley rat at 4 mg/kg, po. It counts as ADME, organism-based. Also on record: time < 4 hr, dose 4 mg/kg, route oral. To be noted: plasma. The procedure, abridged:
as §1

Data set [8] can be described thus: Drug level in Sprague-Dawley rat liver at 5 mg/kg, po after 4 hrs. Format: ADME, organism-based. Also on record: dose 5 mg/kg, route oral. Particulars: read-out: Drug uptake. The procedure, abridged: as §1

The structures appear in SMILES notation. Bounds are passed on as bounds.

As a reminder, the fraction unbound is free concentration divided by total concentration. High values mean much free substance, low ones little free substance. Broadly, the Ki is the equilibrium dissociation constant of an inhibitor or competing ligand from its target. A higher Ki goes with lower affinity. The EC50 is the concentration at which the effect is half-maximal. In turn, `C=C[C@@H]1C[C@]1(NC(=O)[C@@H]1C[C@@H]2CN1C(=O)C(C(C)C)NC(C(F)(F)F)CCCCCCc1cccc3c1CN(C3)C(=O)O2)C(=O)NS(=O)(=O)C1CC1` (single isomer, unassigned) registered a fraction unbound in data set [1] of 0.019. Further, in data set [2], the inhibition constant (Ki) worked out at 1.1 nM. Further, the figures for the 50% effective concentration (EC50) in data set [3] and in data set [4] were 320 nM and 18 nM, respectively.

A word on the AUC(0-t): it is exposure summed from dosing to a finite time, without extrapolation to infinity. Read a high AUC(0-t) as high exposure. For `C=C[C@@H]1C[C@]1(NC(=O)[C@@H]1C[C@@H]2CN1C(=O)[C@H](C1CCCCC1)N[C@H](C)CCCCCCc1cccc3c1CN(C3)C(=O)O2)C(=O)NS(=O)(=O)C1CC1`, the Ki in data set [2] turned out to be 0.06 nM. Also, the AUC(0-t) at 4 h in data set [5] was less than 100 nM·h. Besides, in data set [4], the concentration for a half-maximal effect (EC50) turned out to be 2 nM.

In data set [2], `C=C[C@@H]1C[C@]1(NC(=O)[C@@H]1C[C@@H]2CN1C(=O)[C@H](C1CCCC1)N[C@H](C)CCCCCCc1cccc3c1CN(C3)C(=O)O2)C(=O)NS(=O)(=O)C1CC1` displayed an inhibitory constant (Ki) of 0.1 nM. Also, the half-maximal effective concentration (EC50) in data set [4] came to 0.7 nM. In addition, the concentration at 4 h in data set [6] was less than 0.1 µM. In addition, the AUC(0-t) at 4 h in data set [7] is less than 100 nM·h.

Take `C=C[C@@H]1C[C@]1(NC(=O)[C@@H]1C[C@@H]2CN1C(=O)C(C(C)C)NCC(F)(F)CCCCCc1cccc3c1CN(C3)C(=O)O2)C(=O)NS(=O)(=O)C1CC1` (single isomer, unassigned): in data set [2], the affinity, expressed as Ki, was 0.35 nM. The EC50 amounted to 100 nM in data set [3] and 14 nM in data set [4].

On to `C=C[C@@H]1C[C@]1(NC(=O)[C@@H]1C[C@@H]2CN1C(=O)[C@H](C1CCCCC1)N(C)[C@H](C)CCCCCCc1cccc3c1CN(C3)C(=O)O2)C(=O)NS(=O)(=O)C1CC1`, for which, in data set [2], the Ki came out at 0.35 nM. Further, the concentration at 4 h in data set [8] and in data set [6] was 0.56 µM throughout. For the same compound, the area under the curve AUC(0-t) at 4 h in data set [5] and in data set [7] was less than 100 nM·h throughout. Besides, in data set [4], the 50% effective concentration (EC50) amounted to 3 nM.

On to `C=C[C@@H]1C[C@]1(NC(=O)[C@@H]1C[C@@H]2CN1C(=O)[C@H](C(C)C)N[C@@H](C(F)(F)F)CCCCCCc1cccc3c1CN(C3)C(=O)O2)C(=O)NS(=O)(=O)C1CC1`, for which, in data set [2], affinity was put at a Ki of 5.7 nM. In addition, the EC50 in data set [4] was determined as 470 nM.

Turning to `C=C[C@@H]1C[C@]1(NC(=O)[C@@H]1C[C@@H]2CN1C(=O)[C@H](C(C)C)NC(=O)OCCC/C=C/c1cccc3c1CN(C3)C(=O)O2)C(=O)NS(=O)(=O)C1CC1`, affinity in data set [2] was put at a Ki of 0.04 nM. In addition, the EC50 in data set [4] turned out to be 12 nM.

`C=C[C@@H]1C[C@]1(NC(=O)[C@@H]1C[C@@H]2CN1C(=O)[C@H](C1CCCC1)N[C@H](C)CCCC/C=C/c1cccc3c1CN(C3)C(=O)O2)C(=O)NS(=O)(=O)C1CC1` had an inhibitory constant (Ki) in data set [2] of 0.29 nM. In data set [8], the concentration at 4 h was 0.26 µM. Further, the AUC(0-t) at 4 h in data set [5] was less than 100 nM·h. In addition, the concentration giving a half-maximal response (EC50) in data set [4] was 0.5 nM.
